Assay results collected from several papers.
Each line is one published result; the experiments were not run side by side.
Target: Inhibitor of nuclear factor kappa-B kinase subunit alpha (CHUK, Homo sapiens, UniProt O15111)
Residues used in one study (O15111 1-745): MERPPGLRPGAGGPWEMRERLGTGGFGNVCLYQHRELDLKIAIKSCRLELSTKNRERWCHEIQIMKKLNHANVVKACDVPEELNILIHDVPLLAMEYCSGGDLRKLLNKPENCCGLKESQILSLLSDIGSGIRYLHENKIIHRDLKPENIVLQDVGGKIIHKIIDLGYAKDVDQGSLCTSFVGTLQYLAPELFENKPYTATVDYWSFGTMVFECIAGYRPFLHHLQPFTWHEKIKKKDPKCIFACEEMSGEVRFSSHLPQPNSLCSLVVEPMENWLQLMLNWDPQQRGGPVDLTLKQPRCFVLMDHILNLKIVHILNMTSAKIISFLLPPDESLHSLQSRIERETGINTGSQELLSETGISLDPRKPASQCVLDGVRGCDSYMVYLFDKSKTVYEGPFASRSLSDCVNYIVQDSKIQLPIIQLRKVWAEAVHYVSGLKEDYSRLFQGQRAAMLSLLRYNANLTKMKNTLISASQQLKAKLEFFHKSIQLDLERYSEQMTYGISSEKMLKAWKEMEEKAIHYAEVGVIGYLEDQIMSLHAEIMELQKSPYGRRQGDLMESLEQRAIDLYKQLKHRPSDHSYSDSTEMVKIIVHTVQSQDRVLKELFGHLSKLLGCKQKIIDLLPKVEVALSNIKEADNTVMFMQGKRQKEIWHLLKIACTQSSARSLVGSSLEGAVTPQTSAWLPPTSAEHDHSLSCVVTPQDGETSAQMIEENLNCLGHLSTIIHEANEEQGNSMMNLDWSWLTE

| SMILES | effect on | technique | tested at | remaining binding |
| --- | --- | --- | --- | --- |
| O=C(NCC1CCOCC1)c1n[nH]cc1NC(=O)c1c(F)cccc1F | binding | competition with immobilised ligand | 1 µM | 86% |
| CN(C)c1ncc(F)c(-c2cnn3ncccc23)n1 | binding | – | 1 µM | 70% |
| O=C(Nc1cnc(Oc2ccc(F)cc2)nc1)N1CCc2ncccc2[C@@H]1c1ccc(F)cc1 | cell-free assay | competition with immobilised ligand | 1 µM | 100% |
| COc1cnc(Nc2cccc(S(N)(=O)=O)c2)nc1N1CCN(c2ccccc2)CC1 | binding | competition with immobilised ligand | 1 µM | 89% |
| Nc1c(C(=O)NCc2ccc(C(=O)NCCCC3CCCCC3)cc2)cnn1-c1ccccc1 | cell-free assay | competition with immobilised ligand | 0.1 µM | 100% |
| C[C@@H]1CCN(c2nccc(-c3cnn4ncccc34)n2)C1 | binding | – | 1 µM | 81% |
| c1cncc(-c2cccc(Nc3nccc(NC4CCCCC4)n3)c2)c1 | binding | competition with immobilised ligand | 10 µM | 87% |
| COc1ccc2cc(OCC3(C(=O)O)CN(C(=O)c4ccc(F)cc4)C3)ccc2c1 | cell-free assay | competition with immobilised ligand | 1 µM | 100% |
| O=C(c1ccc(Nc2ncc(Cl)c(-c3ccc(Cl)s3)n2)cc1)N1CCC(N2CCCC2)CC1 | binding | competition with immobilised ligand | 1 µM | 2.9% |
| COc1ccnn2ncc(-c3ccnc(N(C)C)n3)c12 | binding | – | 1 µM | 71% |
| O=C(Nc1ccc(Oc2ccc(F)cc2)cc1)N1CCc2ncccc2[C@H]1c1ccc(F)cc1 | cell-free assay | competition with immobilised ligand | 1 µM | 100% |
| N[C@H]1CCN(c2nccc(-c3cnn4ncccc34)n2)C1 | binding | – | 1 µM | 82% |
| C[C@@H]1CN(c2ccc3ncc(-c4ccc5[nH]nc(C6CC6)c5c4)n3n2)C[C@H](C)O1 | binding | competition with immobilised ligand | 50 nM | 86% |
| C[C@@H](c1ccc(-n2cnc3c(N)ncnc32)cc1)N1CCc2nn(C)c(Cc3ccccc3)c2C1=O | binding | competition with immobilised ligand | 0.1 µM | 80% |
| Cc1cnc(Nc2ccc(C(=O)N3CCC(N4CCCC4)CC3)cc2)nc1-c1cc2ccccc2s1 | binding | competition with immobilised ligand | 1 µM | 1.3% |
| Cc1nccc(COC(=O)N2C[C@@H]3[C@@H](CNC(=O)c4ccc5[nH]nnc5c4)[C@@H]3C2)n1 | cell-free assay | competition with immobilised ligand | 1 µM | 100% |
| CN(CCCC(F)(F)F)c1nccc(-c2cnn3ncccc23)n1 | binding | – | 1 µM | 99% |
| COc1cc(-c2cn(C3CCc4ccccc4N(CC(F)(F)F)C3=O)nn2)ccc1-n1ccc(C)n1 (stereo not shown) | cell-free assay | competition with immobilised ligand | 1 µM | 98% |
| FC(F)(F)Oc1cccc(-c2cnc3ccc(-c4ccncc4)nn23)c1 | cell-free assay | competition with immobilised ligand | 5 µM | 39% |
| COc1cnc(Nc2cccc(S(N)(=O)=O)c2)nc1N1CCN(c2ccccc2)C(=O)C1 | binding | competition with immobilised ligand | 1 µM | 91% |
| C=CC(=O)N1CCC(C(=O)NCC(=O)N2CCN(c3nc(-c4cnc(N)nc4C(F)F)nc(N4CCOCC4)n3)CC2)CC1 | binding | competition with immobilised ligand | 1 µM | 71% |
| F[C@@H]1CCN(c2nccc(-c3cnn4ncccc34)n2)C1 | binding | – | 1 µM | 100% |
| C[C@@]1(Cc2ccc(C#N)cc2)C(=O)N(c2cc(Cl)cc(Cl)c2)c2ncc(C(=O)NC3(c4nc(C5CCC5)no4)CC3)n21 | cell-free assay | competition with immobilised ligand | 1 µM | 100% |
| CC1CCCN1c1nccc(-c2cnn3ncccc23)n1 (stereo not shown) | binding | – | 1 µM | 86% |
| O=C(NCCCN1CCOCC1)c1ccc(Nc2ncc(Cl)c(-c3ccc(Cl)s3)n2)cc1 | binding | competition with immobilised ligand | 1 µM | 51% |
